Measurements taken from ChEMBL document CHEMBL2321843, “Opioid peptidomimetics: leads for the design of bioavailable mixed efficacy μ opioid receptor (MOR) agonist/δ opioid receptor (DOR) antagonist ligands” (J Med Chem, 2013).
Activity calls are given as the source filed them.

Experiments:
[1] = target: T1, Delta-type opioid receptor (Rattus norvegicus, UniProt P33533); assay: Displacement of [3H]diprenorphine from rat DOR expressed in rat C6 cells after 1 hr by liquid scintillation counting analysis; format: cell-based
T1 sequence (P33533 whole entry): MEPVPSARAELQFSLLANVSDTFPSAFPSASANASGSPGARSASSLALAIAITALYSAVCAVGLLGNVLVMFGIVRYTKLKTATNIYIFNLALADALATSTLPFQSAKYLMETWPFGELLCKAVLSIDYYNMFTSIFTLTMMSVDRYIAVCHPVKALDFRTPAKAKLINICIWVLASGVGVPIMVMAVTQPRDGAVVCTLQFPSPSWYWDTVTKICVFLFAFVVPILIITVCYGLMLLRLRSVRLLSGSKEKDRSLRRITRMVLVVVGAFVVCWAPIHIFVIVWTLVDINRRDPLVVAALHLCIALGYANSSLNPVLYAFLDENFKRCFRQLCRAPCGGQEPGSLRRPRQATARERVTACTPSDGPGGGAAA

[2] = target: T2, Kappa-type opioid receptor (Homo sapiens, UniProt P41145); format: functional, cell-based, CHO
T2 sequence (P41145 whole entry): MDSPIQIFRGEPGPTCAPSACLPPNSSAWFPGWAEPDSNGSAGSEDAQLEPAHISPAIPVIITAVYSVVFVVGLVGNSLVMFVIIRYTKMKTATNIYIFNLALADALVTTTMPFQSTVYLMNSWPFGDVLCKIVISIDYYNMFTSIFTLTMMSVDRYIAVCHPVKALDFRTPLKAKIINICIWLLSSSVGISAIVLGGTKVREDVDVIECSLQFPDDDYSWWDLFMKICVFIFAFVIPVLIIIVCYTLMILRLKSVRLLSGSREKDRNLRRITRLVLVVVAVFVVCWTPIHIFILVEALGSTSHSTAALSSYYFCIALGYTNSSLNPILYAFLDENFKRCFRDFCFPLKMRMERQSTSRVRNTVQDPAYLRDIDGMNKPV

[3] = target: T2, Kappa-type opioid receptor; format: cell-based, CHO
[4] = target: T2, Kappa-type opioid receptor; conditions: CHO, 10 uM
[5] = target: T1, Delta-type opioid receptor; assay: Agonist activity at rat DOR expressed in rat C6 cells assessed as stimulation of [35S]GTPgammaS binding after 1 hr by liquid scintillation counting analysis; format: functional, cell-based
Mu-type opioid receptor [6] = target: T3, Mu-type opioid receptor (Rattus norvegicus, UniProt P33535); assay: Displacement of [3H]diprenorphine from rat MOR expressed in rat C6 cells after 1 hr by liquid scintillation counting analysis; format: cell-based
T3 sequence (P33535 whole entry): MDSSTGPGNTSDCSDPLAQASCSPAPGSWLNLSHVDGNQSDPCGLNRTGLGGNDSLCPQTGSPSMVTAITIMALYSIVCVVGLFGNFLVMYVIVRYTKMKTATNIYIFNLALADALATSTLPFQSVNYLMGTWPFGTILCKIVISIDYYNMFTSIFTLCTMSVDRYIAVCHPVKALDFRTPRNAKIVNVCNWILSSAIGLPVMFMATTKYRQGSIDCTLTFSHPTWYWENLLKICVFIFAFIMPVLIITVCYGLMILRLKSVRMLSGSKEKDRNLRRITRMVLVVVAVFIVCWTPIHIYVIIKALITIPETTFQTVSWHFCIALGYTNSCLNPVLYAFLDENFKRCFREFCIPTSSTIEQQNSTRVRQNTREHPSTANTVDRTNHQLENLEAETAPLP

[7] = target: Mu-type opioid receptor (Rattus norvegicus) (UniProt P33535); assay: Agonist activity at rat MOR expressed in rat C6 cells assessed as stimulation of [35S]GTPgammaS binding at 10 uM after 1 hr by liquid scintillation counting analysis relative to DAMGO; format: functional, cell-based
Sequence of Mu-type opioid receptor (Rattus norvegicus) (P33535 whole entry): as above

Mu-type opioid receptor [8] = target: T3, Mu-type opioid receptor; assay: Agonist activity at rat MOR expressed in rat C6 cells assessed as stimulation of [35S]GTPgammaS binding after 1 hr by liquid scintillation counting analysis; format: functional, cell-based
[9] = target: Delta-type opioid receptor (Rattus norvegicus) (UniProt P33533); assay: Agonist activity at rat DOR expressed in rat C6 cells assessed as stimulation of [35S]GTPgammaS binding at 10 uM after 1 hr by liquid scintillation counting analysis relative to DPDPE; format: functional, cell-based
Sequence of Delta-type opioid receptor (Rattus norvegicus) (P33533 whole entry): as the sequence (P33533 whole entry) above

[10] = target: Delta-type opioid receptor (Rattus norvegicus) (UniProt P33533); conditions: C6
Mus musculus [11] = assay: Antinociceptive activity in C57BL/6 mouse assessed as duration of maximal activity at 10 mg/kg, ip by warm water tail withdrawal assay; format: functional; conditions: route intraperitoneal
How it was run: (§1)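 Male C57BL/6 mice given a single ip dose of 10 mg/kg. Tail-withdrawal latency (50 °C water, 20 s cutoff) measured at varying times after dosing to build a time course.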

Mus musculus [12] = assay: Antinociceptive activity in C57BL/6 mouse assessed as tail withdrawal latency at 3.2 to 32 mg/kg, ip after 30 mins by warm water tail withdrawal assay in presence of opioid antagonist naltrexone; format: functional, organism-based
How it was run: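 Male C57BL/6 mice pretreated ip with naltrexone 1 mg/kg, 30 min before testing. Cumulative ip dosing to totals of 3.2, 10 and 32 mg/kg at 30 min intervals, with latency read 30 min after each injection. Tail tip immersed in 50 °C water, 20 s cutoff.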

Mus musculus [13] = assay: Antinociceptive activity in ip dosed C57BL/6 mouse assessed as tail withdrawal latency after 30 mins by warm water tail withdrawal assay; format: functional
Mus musculus [14] = assay: Antinociceptive activity in C57BL/6 mouse assessed as increase in duration of maximal activity at 10 mg/kg, ip by warm water tail withdrawal assay; format: functional, organism-based; set-up: dose 10 mg/kg; how it was run: as §1

SMILES	Ki [1] [nM]	Ki [3] [nM]	EC50 [5]	Emax [7] [%]	EC50 ([2]; cho)	other results
Cc1cc(O)cc(C)c1C[C@H](N)C(=O)N[C@@H]1CCNc2ccc(CC3Cc4ccccc4C3)cc21	4.1	1.2	Not Active	86		EC50 ([2]; read-out: EC50): 68 nM; Emax [4]: 38%; Ki (Mu-type opioid receptor [6]): 0.16 nM; EC50 (Mu-type opioid receptor [8]): 0.24 nM
Cc1cc(O)cc(C)c1C[C@H](N)C(=O)N[C@@H]1CCNc2ccc(Cc3cccc4ccccc34)cc21				93	Not Active	Emax [9]: 15%
Cc1cc(O)cc(C)c1C[C@H](N)C(=O)N[C@@H]1CCNc2ccc(Cc3ccc4ccccc4c3)cc21	10	54	Not Active	96	Not Active	Ke [10]: 34.3 nM
Cc1cc(O)cc(C)c1C[C@H](N)C(=O)N[C@@H]1CCNc2ccc(Cc3ccccc3)cc21						Time (Mus musculus [11]): 60 min; Activity (Mus musculus [12]): inactive; Activity (Mus musculus [13]): Dose-dependent effect; ED50 (Mus musculus [13]; C57BL/6, Tail, 0.5 h): 3 mg/kg
CN1CC[C@]23c4c5ccc(O)c4O[C@H]2[C@@H](O)C=C[C@H]3[C@H]1C5						Activity (Mus musculus [14]): Active
Cc1cc(O)cc(C)c1C[C@H](N)C(=O)N[C@@H]1CCNc2ccc(CCc3ccccc3)cc21			Not Active	45	Not Active	
